Measurements published in ChEMBL document CHEMBL1146717, “Investigation of novel fumagillin analogues as angiogenesis inhibitors” (Bioorg Med Chem Lett, 2004).
Blank lines part the entries; values can stand above or below the compound they belong to.

Columns and labels:
HUVEC [1] = test: Tested for inhibition of the human umbilical vein endothelial cell (HUVEC) proliferation
HUVEC [2] = test: Percent remained in HUVEC lysate after 0.5 hr in presence of epoxide hydrolase (EH) along with inhibitor (Compound used as hydrolysate); Expressed as % remaining; format: functional, Homo sapiens
Summary of the method: (§1)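 Epoxide hydrolase (1 mg/mL protein, final) was co-incubated at 37 °C with the compound (2 mM) plus cyclohexene oxide (50 mM) as EH inhibitor. Substrate remaining and hydrolysate were quantified at 3 min, 0.5 h and 2 h as % values, with an estimated error of 10–15%.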

HUVEC [3] = test: Percent remained in HUVEC lysate after 0.5 hr in presence of epoxide hydrolase (EH) along with inhibitor (Control = 103) (Compound used as substrate); Expressed as % remaining; format: functional, Homo sapiens; summary of the method: as §1
HUVEC [4] = test: Percent remained in HUVEC lysate after 2 hr in presence of epoxide hydrolase (EH) (Compound used as hydrolysate); Expressed as % remaining; format: functional, Homo sapiens
Summary of the method: (§2)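 Each compound at 2 mM incubated at 37 °C with epoxide hydrolase (1 mg/mL protein, final), alongside a no-enzyme control. Substrate remaining and hydrolysate formed were quantified at 3 min, 0.5 h and 2 h as % values. Estimated measurement error is 10–15%.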

HUVEC [5] = test: Percent remained in HUVEC lysate after 2 hr in presence of epoxide hydrolase (EH) (Control = 100) (Compound used as substrate); Expressed as % remaining; format: functional, Homo sapiens; summary of the method: as §2
HUVEC [6] = test: Percent remained in HUVEC lysate after 2 hr in presence of epoxide hydrolase (EH) along with inhibitor (Compound used as hydrolysate); Expressed as % remaining; format: functional, Homo sapiens; summary of the method: as §1
HUVEC [7] = test: Percent remained in HUVEC lysate after 2 hr in presence of epoxide hydrolase (EH) along with inhibitor (Control = 103) (Compound used as substrate); Expressed as % remaining; format: functional, Homo sapiens; summary of the method: as §1
HUVEC [8] = test: Percent stability after 4 hr in HUVEC lysate; Expressed as % remaining; format: functional, Homo sapiens
Summary of the method: (§3)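 Compound (1 mM) was incubated in HUVEC lysate at 37 °C and sampled at 0, 4 and 20 h. Results are expressed as % of compound remaining, with an estimated measurement error of 10–15%.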

HUVEC [9] = test: Percent stability after 20 hr in HUVEC culture medium; expressed as % remaining; format: functional, Homo sapiens
HUVEC [10] = test: Percent stability after 4 hr in HUVEC culture medium; expressed as % remaining; format: functional, Homo sapiens
HUVEC [11] = test: Percent remained in HUVEC lysate after 3 min in presence of epoxide hydrolase (EH) (Compound used as hydrolysate); Expressed as % remaining; format: functional, Homo sapiens; summary of the method: as §2
HUVEC [12] = test: Percent remained in HUVEC lysate after 3 min in presence of epoxide hydrolase (EH) (Control = 100) (Compound used as substrate); Expressed as % remaining; format: functional, Homo sapiens; summary of the method: as §2
HUVEC [13] = test: Percent remained in HUVEC lysate after 3 min in presence of epoxide hydrolase (EH) along with inhibitor (Control = 100) (Compound used as substrate); Expressed as % remaining; format: functional, Homo sapiens; summary of the method: as §1
HUVEC [14] = test: Percent stability determined after 20 hr in HUVEC lysate; expressed as % remaining; format: functional, Homo sapiens; summary of the method: as §3
HUVEC [15] = test: Percent stability after 0 hr in HUVEC culture medium; expressed as % remaining; format: functional, Homo sapiens
HUVEC [16] = test: Percent remained in HUVEC lysate after 0.5 hr in presence of epoxide hydrolase (EH) (Compound used as hydrolysate); Expressed as % remaining; format: functional, Homo sapiens; summary of the method: as §2
HUVEC [17] = test: Percent remained in HUVEC lysate after 0.5 hr in presence of epoxide hydrolase (EH) (Control = 103) (Compound used as substrate); Expressed as % remaining; format: functional, Homo sapiens; summary of the method: as §2
HUVEC [18] = test: Percent stability determined after 0 hr in HUVEC lysate; expressed as % remaining; format: functional, Homo sapiens; summary of the method: as §3
HUVEC [19] = test: Percent remained in HUVEC lysate after 0.5 hr in presence of epoxide hydrolase (EH) along with inhibitor (Control = 92) (Compound used as substrate); Expressed as % remaining; format: functional, Homo sapiens; summary of the method: as §1
HUVEC [20] = test: Percent remained in HUVEC lysate after 2 hr in presence of epoxide hydrolase (EH) along with inhibitor (Control = 90) (Compound used as substrate); Expressed as % remaining; format: functional, Homo sapiens; summary of the method: as §1
HUVEC [21] = test: Percent remained in HUVEC lysate after 3 min in presence of epoxide hydrolase (EH) used as hydrolysate; Expressed as % remaining; format: functional, Homo sapiens; summary of the method: as §2
HUVEC [22] = test: Percent remained in HUVEC lysate after 2 hr in presence of epoxide hydrolase (EH) along with inhibitor (Control = 106) used as substrate; Expressed as % remaining; format: functional, Homo sapiens; summary of the method: as §1
HUVEC [23] = test: Percent stability determined after 0 hr in HUVEC culture medium; Expressed as % remaining; format: functional, Homo sapiens
HUVEC [24] = test: Percent stability determined after 0 hr in HUVEC lysate; Expressed as % remaining; format: functional, Homo sapiens; summary of the method: as §3
HUVEC [25] = test: Percent stability determined after 20 hr in HUVEC culture medium; Expressed as % remaining; format: functional, Homo sapiens
HUVEC [26] = test: Percent stability determined after 20 hr in HUVEC lysate; Expressed as % remaining; format: functional, Homo sapiens; summary of the method: as §3
HUVEC [27] = test: Percent stability determined after 4 hr in HUVEC culture medium; Expressed as % remaining; format: functional, Homo sapiens
HUVEC [28] = test: Percent stability determined after 4 hr in HUVEC lysate; Expressed as % remaining; format: functional, Homo sapiens; summary of the method: as §3
[29] = target: Methionine aminopeptidase 2 (Homo sapiens, UniProt P50579); test: Inhibitory activity against Methionine aminopeptidase 2
Sequence of Methionine aminopeptidase 2 (P50579 whole entry): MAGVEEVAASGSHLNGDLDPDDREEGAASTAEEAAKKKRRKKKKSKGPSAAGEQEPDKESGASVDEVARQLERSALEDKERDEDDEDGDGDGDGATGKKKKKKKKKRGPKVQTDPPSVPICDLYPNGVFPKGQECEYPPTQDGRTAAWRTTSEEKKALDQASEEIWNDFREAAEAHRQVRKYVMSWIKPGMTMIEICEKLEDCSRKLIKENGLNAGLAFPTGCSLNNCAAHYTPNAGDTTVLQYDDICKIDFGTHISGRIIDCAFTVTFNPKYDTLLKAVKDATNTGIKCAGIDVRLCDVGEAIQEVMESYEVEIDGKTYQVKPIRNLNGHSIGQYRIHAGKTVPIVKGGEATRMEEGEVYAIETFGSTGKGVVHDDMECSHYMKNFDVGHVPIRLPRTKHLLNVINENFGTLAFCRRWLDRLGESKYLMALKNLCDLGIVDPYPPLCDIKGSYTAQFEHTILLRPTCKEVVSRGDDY

Structure (SMILES): CO[C@@H]1[C@H](OC(C)=O)CC[C@]2(CO2)[C@H]1/C(C)=N/OCc1ccccc1
EC50 (HUVEC [1]): 450 nM

Structure (SMILES): CO[C@@H]1[C@H](OC(N)=O)CC[C@]2(CO2)[C@H]1/C(C)=N/OCc1ccccc1
Activity (HUVEC [2]): 15% | Activity (HUVEC [3]): 95% | Activity (HUVEC [4]): 100% | Activity (HUVEC [5]): 1% | Activity (HUVEC [6]): 60% | Activity (HUVEC [7]): 60% | Activity (HUVEC [8]): 20% | EC50 (HUVEC [1]): 88 nM | Activity (HUVEC [9]): 69% | Activity (HUVEC [10]): 90% | Activity (HUVEC [11]): 93% | Activity (HUVEC [12]): 10% | Activity (HUVEC [13]): 106% | Activity (HUVEC [14]): 3% | Activity (HUVEC [15]): 100% | Activity (HUVEC [16]): 95% | Activity (HUVEC [17]): 2% | Activity (HUVEC [18]): 100%

Structure (SMILES): CO[C@@H]1[C@H](OC(C)=O)CC[C@]2(CO2)[C@H]1[C@@]1(C)O[C@@H]1CC=C(C)C
EC50 (HUVEC [1]): 3 nM

Structure (SMILES): CO[C@@H]1[C@H](OC(N)=O)CC[C@]2(CO2)[C@H]1/C(C)=C/CC=C(C)C
Activity (HUVEC [2]): 21% | Activity (HUVEC [19]): 75% | Activity (HUVEC [4]): 100% | Activity (HUVEC [6]): 87% | Activity (HUVEC [8]): 36% | EC50 (HUVEC [1]): 490 nM | Activity (HUVEC [9]): 68% | Activity (HUVEC [10]): 76% | Activity (HUVEC [20]): 5% | Activity (HUVEC [12]): 18% | Activity (HUVEC [13]): 108% | Activity (HUVEC [21]): 77% | Activity (HUVEC [14]): 1% | Activity (HUVEC [15]): 100% | Activity (HUVEC [16]): 79% | Activity (HUVEC [18]): 100%

Structure (SMILES): CO[C@@H]1[C@H](OC(N)=O)CC[C@]2(CO2)[C@H]1[C@@]1(C)O[C@@H]1CC=C(C)C
Activity (HUVEC [3]): 109% | Activity (HUVEC [4]): 100% | EC50 (HUVEC [1]): 0.65 nM | Activity (HUVEC [22]): 107% | Activity (HUVEC [11]): 22% | Activity (HUVEC [12]): 84% | Activity (HUVEC [13]): 98% | Activity (HUVEC [16]): 103%

Structure (SMILES): CCN1CCN(C(=O)O[C@@H]2CC[C@]3(CO3)[C@@H]([C@@]3(C)O[C@@H]3CC=C(C)C)[C@@H]2OC)CC1
Activity (HUVEC [23]): 100% | Activity (HUVEC [24]): 100% | Activity (HUVEC [25]): 75% | Activity (HUVEC [26]): 76% | Activity (HUVEC [27]): 95% | Activity (HUVEC [28]): 91%

IC50 [29]: 0.63 nM
Structure (SMILES): CO[C@@H]1[C@H](OC(=O)/C=C/C=C/C=C/C=C/C(=O)O)CC[C@]2(CO2)[C@H]1[C@@]1(C)O[C@@H]1CC=C(C)C [FUMAGILLIN]
EC50 (HUVEC [1]): 0.82 nM
